Assay results reported in ChEMBL document CHEMBL5356984 (RSC Med Chem, 2023).
Activity calls are given as the source filed them. The calls are words filed in the database; no cut-off is given here.

What was measured:
MDA-MB-231 = test: Antiproliferative activity against human MDA-MB-231 cells assessed as inhibition of cell viability measured after 48 hrs by MTT assay; type: functional, cell-based; conditions: MDA-MB-231, 48 h
Procedure, shortened: (§1)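 MTT cell viability read-out; IC50 obtained by non-linear regression of concentration–response data; values are mean ± SD of three independent experiments.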

SK-BR-3 [1] = test: Induction of apoptosis in human SK-BR-3 cells assessed as late apoptotic cells at 5 uM incubated for 36 hrs by Annexin V/PI staining based flow cytometry (reference value: 4.95 %); type: functional
Heat shock protein HSP90 [2] = target: T1, Heat shock protein HSP90 (Homo sapiens, UniProt P07900+P08238); test: Inhibition of HSP90 in human MCF7 cells assessed as decrease in HER2 level at 5 to 20 uM incubated for 48 hrs by Western blot analysis; type: cell-based; conditions: dose 5-20 µM
Procedure, shortened: (§2)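 MCF-7 or SKBr3 cells were exposed for 48 h, then trypsinised, PBS-washed and lysed in RIPA buffer with phosphatase and protease inhibitors. Cleared lysate (14 000 rpm, 4 °C, 15 min) was BCA-quantified, and 20 µg protein was run on SDS-PAGE and blotted. Blots were blocked in 5% milk, incubated with primary antibodies (1:1000) overnight at 4 °C, then HRP secondary, and developed by ECL. GAPDH (1:10000) was the loading control.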

MCF7 [3] = test: Induction of apoptosis in human MCF7 cells assessed as necrotic cells at 20 uM incubated for 36 hrs by Annexin V/PI staining based flow cytometry (reference value: 2.30 %); type: functional
MCF7 [4] = test: Induction of apoptosis in human MCF7 cells assessed as early apoptotic cells at 5 uM incubated for 36 hrs by Annexin V/PI staining based flow cytometry (reference value: 1.13 %); type: functional
MCF7 [5] = test: Induction of apoptosis in human MCF7 cells assessed as early apoptotic cells at 10 uM incubated for 36 hrs by Annexin V/PI staining based flow cytometry (reference value: 1.13 %); type: functional
[6] = Metabolic stability in simulated intestinal fluid at 37 degreeC at 1 mg/ml measured upto 1 hr by HPLC analysis; type: ADME; conditions: simulated gi fluid
Procedure, shortened: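 Compound at 1 mg mL−1 was incubated in simulated intestinal fluid at 37 °C for up to 1 h. Remaining percentage was measured by HPLC on a C18 column (5 µm, 4.6 × 250 mm), eluting with 95% MeOH/5% H2O.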

SK-BR-3 [7] = test: Induction of apoptosis in human SK-BR-3 cells assessed as viable cells at 10 uM incubated for 36 hrs by Annexin V/PI staining based flow cytometry (reference value: 90.4 %); type: functional; conditions: read-out: Activity
SK-BR-3 [8] = test: Induction of apoptosis in human SK-BR-3 cells assessed as late apoptotic cells at 10 uM incubated for 36 hrs by Annexin V/PI staining based flow cytometry (reference value: 4.95 %); type: functional
SK-BR-3 [9] = test: Induction of apoptosis in human SK-BR-3 cells assessed as late apoptotic cells at 20 uM incubated for 36 hrs by Annexin V/PI staining based flow cytometry (reference value: 4.95 %); type: functional
[10] = Selectivity index, ratio of IC50 for HEK293T cells to IC50 for human MCF7 cells; type: toxicity; conditions: HEK293T cells versus MCF7 cells, read-out: Ratio IC50
Procedure, shortened: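 Viability of 293T and MCF-7 cells was measured by MTT assay, and IC50 was fitted by non-linear regression. The selectivity index is the 293T IC50 divided by the MCF-7 IC50.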

MCF7 [11] = test: Induction of cell cycle arrest in human MCF7 cells assessed as accumulation of cells at G1 phase at 5 to 10 uM incubated for 36 hrs by PI staining based flow cytometry; type: functional; conditions: dose 5-10 µM
Procedure, shortened: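 Following 36 h treatment (0, 5, 10 μM), trypsinized cells fixed overnight in 70% ethanol, treated with RNase (0.2 mg/mL) and PI (0.1 mg/mL) for 20 min, then analysed by flow cytometry for cell-cycle distribution; n = 3 versus control.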

BT-474 = test: Antiproliferative activity against human BT-474 cells assessed as inhibition of cell viability measured after 48 hrs by MTT assay; type: functional, cell-based; conditions: BT-474, 48 h; procedure, shortened: as §1
SK-BR-3 [12] = test: Induction of apoptosis in human SK-BR-3 cells assessed as early apoptotic cells at 20 uM incubated for 36 hrs by Annexin V/PI staining based flow cytometry (reference value: 2.73 %); type: functional
MCF7 [13] = test: Induction of apoptosis in human MCF7 cells assessed as viable cells at 20 uM incubated for 36 hrs by Annexin V/PI staining based flow cytometry (reference value: 90.5 %); type: functional; conditions: read-out: Activity
SK-BR-3 [14] = test: Effect on HSF-1 level in human SK-BR-3 cells assessed as nuclear accumulation at 10 uM incubated for 36 hrs by DAPI staining based immunofluorescence analysis; type: functional, cell-based
Procedure, shortened: (§3)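 Cells treated 36 h with DMSO vehicle control, then fixed with 4% paraformaldehyde 15 min, permeabilized with 0.2% Triton X-100 5 min, blocked with 3% BSA 15 min; primary antibody then fluorescent secondary antibody, each 1 h at room temperature; HSP70 green, HSF-1 red, nuclei DAPI; imaged by fluorescence microscopy.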

MDA-MB-468 = test: Antiproliferative activity against human MDA-MB-468 cells assessed as inhibition of cell viability measured after 48 hrs by MTT assay; type: functional, cell-based; conditions: MDA-MB-468, 48 h; procedure, shortened: as §1
MCF7 [15] = test: Induction of apoptosis in human MCF7 cells assessed as late apoptotic cells at 10 uM incubated for 36 hrs by Annexin V/PI staining based flow cytometry (reference value: 6.02 %); type: functional
SK-BR-3 [16] = test: Induction of apoptosis in human SK-BR-3 cells assessed as necrotic cells at 5 uM incubated for 36 hrs by Annexin V/PI staining based flow cytometry (reference value: 1.89 %); type: functional
Heat shock protein HSP90 [17] = target: T1, Heat shock protein HSP90; test: Inhibition of HSP90 in human MCF7 cells assessed as decrease in CDK4 level at 5 to 20 uM incubated for 48 hrs by Western blot analysis; type: cell-based; conditions: dose 5-20 µM; procedure, shortened: as §2
HEK-293T = test: Cytotoxicity against HEK293T cells assessed as cell growth inhibition measured after 48 hrs by MTT assay; type: functional, cell-based; conditions: Homo sapiens; procedure, shortened: as §1
MCF7 [18] = test: Induction of apoptosis in human MCF7 cells assessed as necrotic cells at 5 uM incubated for 36 hrs by Annexin V/PI staining based flow cytometry (reference value: 2.30 %); type: functional
SK-BR-3 [19] = test: Induction of apoptosis in human SK-BR-3 cells assessed as increase in cleaved pro-caspase-9 level at 10 to 20 uM incubated for 48 hrs by Western blot analysis; type: functional, cell-based; conditions: dose 10-20 µM
Procedure, shortened: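 Cells exposed 48 h (DMSO vehicle control); trypsinized, lysed in RIPA with phosphatase/protease inhibitors; 20 μg protein on SDS-PAGE, blotted, blocked 5% milk 1 h; primary antibodies 1:1000 overnight at 4 °C, GAPDH 1:10000 as loading control; HRP secondary 1:1000–1:5000; ECL detection.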

SK-BR-3 [20] = test: Effect on HSP70 level in human SK-BR-3 cells at 10 uM incubated for 36 hrs by DAPI staining based immunofluorescence analysis; type: functional, cell-based; procedure, shortened: as §3
MCF7 [21] = test: Induction of apoptosis in human MCF7 cells assessed as late apoptotic cells at 20 uM incubated for 36 hrs by Annexin V/PI staining based flow cytometry (reference value: 6.02 %); type: functional
SK-BR-3 [22] = test: Induction of apoptosis in human SK-BR-3 cells assessed as necrotic cells at 20 uM incubated for 36 hrs by Annexin V/PI staining based flow cytometry (reference value: 1.89 %); type: functional

With `CN1CCN(/C=C/C(=O)/C=C/c2cccc(O[Si](C)(C)C(C)(C)C)c2)CC1` the IC50 (MDA-MB-231) was 11.7 µM, the Activity (SK-BR-3 [1]) was 5.82% and the inhibition (Heat shock protein HSP90 [2]) was “Active”. For the same compound, the Activity (MCF7 [3]) was 16.2%, the Activity (MCF7 [4]) was 1.58% and the Activity (MCF7 [5]) was 2.6%. The Stability [6] was “Stable”, the viability at 10 µM (SK-BR-3 [7]) was 86.9% and the Activity (SK-BR-3 [8]) was 8.42%. For the same compound, the Activity (SK-BR-3 [9]) was 30.7%, the selectivity ratio [10] was ~4.2 and the Activity (MCF7 [11]) was “Active”. It also gave an IC50 (BT-474) of 9.06 µM, an Activity (SK-BR-3 [12]) of 47.7% and a viability at 20 µM (MCF7 [13]) of 51.7%. The Activity (SK-BR-3 [14]) was “inactive”, the IC50 (MDA-MB-468) was 8.16 µM and the Activity (MCF7 [15]) was 21.7%. The Activity (SK-BR-3 [16]) was 1.81%, the inhibition (Heat shock protein HSP90 [17]) was “Active” and the IC50 (HEK-293T) was 32.6 µM. For the same compound, the Activity (MCF7 [18]) was 8.45%, the Activity (SK-BR-3 [19]) was “Active” and the Activity (SK-BR-3 [20]) was “inactive”. The Activity (MCF7 [21]) was 28.4% and the Activity (SK-BR-3 [22]) was 3.13%.
